Positions count from the first letter of the chain named. Where “and” joins values, the source holds several entries; their conditions need not be identical. Equal values may be shown once. Marks after values point to notes of the source that are not given here.

Data set [1] addresses T1, ^-5IDH1/IDH2 enzyme (Saccharomyces cerevisiae, UniProt P28241+P28834).
T1 sequence (P28834 17-360 limits assumed): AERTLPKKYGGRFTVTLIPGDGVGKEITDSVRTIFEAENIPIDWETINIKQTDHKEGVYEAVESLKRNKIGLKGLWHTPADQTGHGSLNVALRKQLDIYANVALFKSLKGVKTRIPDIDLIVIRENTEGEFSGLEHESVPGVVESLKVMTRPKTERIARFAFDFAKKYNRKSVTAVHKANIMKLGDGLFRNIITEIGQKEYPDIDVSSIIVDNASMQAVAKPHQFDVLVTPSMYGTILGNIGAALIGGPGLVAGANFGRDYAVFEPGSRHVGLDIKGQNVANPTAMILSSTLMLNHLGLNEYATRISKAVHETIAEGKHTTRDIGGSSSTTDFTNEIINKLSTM
T1 sequence (P28241 16-369): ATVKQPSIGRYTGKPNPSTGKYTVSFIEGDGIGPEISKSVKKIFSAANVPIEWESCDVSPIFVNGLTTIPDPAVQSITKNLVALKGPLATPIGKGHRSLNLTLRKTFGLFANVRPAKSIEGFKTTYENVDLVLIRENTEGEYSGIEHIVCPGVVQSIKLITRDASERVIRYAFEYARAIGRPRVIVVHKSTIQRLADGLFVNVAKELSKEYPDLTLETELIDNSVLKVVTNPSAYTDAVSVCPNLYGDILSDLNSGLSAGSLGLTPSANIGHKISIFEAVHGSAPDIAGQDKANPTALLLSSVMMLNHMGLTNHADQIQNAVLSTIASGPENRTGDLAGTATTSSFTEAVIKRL
Briefly: Ligand protection from diamide-induced inactivation. It is filed as biochemical, yeast.

The target of data set [2] is T2, wild-type IDH1/IDH2 enzyme (Saccharomyces cerevisiae, UniProt P28241+P28834).
T2 sequence (P28834 12-360): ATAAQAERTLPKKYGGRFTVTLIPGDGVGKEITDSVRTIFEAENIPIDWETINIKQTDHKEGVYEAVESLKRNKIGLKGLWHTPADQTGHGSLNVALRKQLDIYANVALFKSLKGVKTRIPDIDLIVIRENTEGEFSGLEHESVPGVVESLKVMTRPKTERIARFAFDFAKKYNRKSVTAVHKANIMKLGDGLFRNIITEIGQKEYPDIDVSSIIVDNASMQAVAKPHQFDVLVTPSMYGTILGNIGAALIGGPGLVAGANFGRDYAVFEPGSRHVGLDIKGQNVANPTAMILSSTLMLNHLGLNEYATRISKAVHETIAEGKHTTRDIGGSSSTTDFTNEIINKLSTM
T2 sequence (P28241 16-369): T1 sequence (P28241 16-369)
Described as above. The class given is biochemical, yeast.

Data set [3] deals with IDH1^G15D/IDH2 enzyme (tetrameric) (Saccharomyces cerevisiae, UniProt P28241+P28834, G26D). Description: Diamide inhibition of catalytic activity. It is filed as biochemical, yeast.
In data set [4] the target is ^-5IDH1^D168K/IDH2 enzyme (tetrameric) (Saccharomyces cerevisiae, UniProt P28241+P28834, D179K). Description: Diamide inhibition of catalytic activity. The class given is biochemical, yeast.
Data set [5] concerns the target T3, IDH1/IDH2 enzyme (wild-type, octameric) (Saccharomyces cerevisiae, UniProt P28241+P28834).
T3 sequence (P28834 12-360): T2 sequence (P28834 12-360)
T3 sequence (P28241 16-369): T1 sequence (P28241 16-369)
Description: Diamide inhibition of catalytic activity. It is filed as biochemical, yeast. The essentials:
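Purified His-tagged enzyme (E. coli BL21-Gold (DE3), IPTG-induced, Ni-NTA purified) at 1 μM in 50 mM Tris-HCl pH 7.4 is held 2 h on ice with a range of diamide concentrations from a fresh water stock. Activity is then assayed (40 mM Tris-HCl pH 7.4, 1 mM D-isocitrate, 4 mM MgCl2, 0.5 mM NAD+; NADH formation, 24 °C). Untreated activity is set as 100%, and the 50% value is read from the graphs.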

Data set [6] deals with ^-5IDH1^G15D/IDH2 enzyme (tetrameric) (Saccharomyces cerevisiae, UniProt P28241+P28834, G26D). Description: Diamide inhibition of catalytic activity. It is filed as biochemical, yeast.
The target of data set [7] is ^-5IDH1/IDH2 enzyme (truncated, octameric) (Saccharomyces cerevisiae, UniProt P28241+P28834). Description: Diamide inhibition of catalytic activity. The class given is biochemical, yeast.
Data set [8] has as its target T4, IDH1^G15D/IDH2 enzyme (Saccharomyces cerevisiae, UniProt P28241+P28834, G26D).
T4 sequence (P28834 12-360 G26D): T2 sequence (P28834 12-360) with G15D
T4 sequence (P28241 16-369): T1 sequence (P28241 16-369)
It is filed as biochemical, yeast. The note with it: 10 μM diamide, 2 h.

Data set [9] has as its target T5, IDH1/IDH2 enzyme (Saccharomyces cerevisiae, UniProt P28241+P28834).
T5 sequence (P28834 12-360): T2 sequence (P28834 12-360)
T5 sequence (P28241 16-369): T1 sequence (P28241 16-369)
The class given is biochemical, yeast. The note with it: no or low concentration (10 μM) of diamide, 2 h. The essentials:
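Affinity-purified His-tagged enzyme (1 μM in 50 mM Tris-HCl pH 7.4) is treated 2 h on ice with 0 or 10 μM diamide. Then 3.5 μg samples are run on […] and stained with Coomassie blue to see the IDH2 Cys-150 disulfide band.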

Data set [10] concerns the molecule itself. Briefly: cross-linking.
The subject of data set [11] is Yeast NAD+-specific isocitrate dehydrogenase (IDH). Briefly: Kinetic analyses: isocitrate saturation velocity curves of purified IDH enzymes. It is filed as biochemical. The gist of the method:
(§1)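 His-tagged IDH purified by Ni2+-NTA, stored at −20 °C in elution buffer with 20% glycerol, quantified by A280. Assays at 24 °C used 40 mM Tris-HCl pH 7.4, 4 mM MgCl2 and 0.5 mM NAD+. D-isocitrate was varied 0–5 mM, with or without 100 μM AMP, and NADH formation was followed. Apparent S0.5 and Hill coefficients came from saturation curves, Vmax as maximum velocity per mg, over two independent experiments.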

Data set [12] addresses T6, Yeast NAD+-specific isocitrate dehydrogenase (IDH) (Saccharomyces cerevisiae, UniProt P28241+P28834).
T6 sequence (P28834 12-360): T2 sequence (P28834 12-360)
T6 sequence (P28241 16-369): T1 sequence (P28241 16-369)
Described as above. The class given is biochemical. The note with it: 100 μM AMP. The essentials:
as §1

[13] abbreviates: 2 h, read-out: reduction in activity.

Chain of ^-5IDH1^D168K/IDH2 enzyme (tetrameric) (P28834 17-360 D179K, one chain of several): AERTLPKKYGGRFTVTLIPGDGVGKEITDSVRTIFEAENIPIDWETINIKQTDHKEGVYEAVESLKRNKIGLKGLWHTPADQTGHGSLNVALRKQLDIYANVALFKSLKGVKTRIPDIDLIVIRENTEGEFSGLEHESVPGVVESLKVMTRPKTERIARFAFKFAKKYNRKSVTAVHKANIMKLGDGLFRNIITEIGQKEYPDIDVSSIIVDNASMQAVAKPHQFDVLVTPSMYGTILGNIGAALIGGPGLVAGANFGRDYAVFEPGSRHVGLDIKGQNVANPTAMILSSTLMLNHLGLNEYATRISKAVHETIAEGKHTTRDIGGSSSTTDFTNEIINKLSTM
Chain of IDH1^G15D/IDH2 enzyme (tetrameric) (P28834 12-360 G26D, one chain of several): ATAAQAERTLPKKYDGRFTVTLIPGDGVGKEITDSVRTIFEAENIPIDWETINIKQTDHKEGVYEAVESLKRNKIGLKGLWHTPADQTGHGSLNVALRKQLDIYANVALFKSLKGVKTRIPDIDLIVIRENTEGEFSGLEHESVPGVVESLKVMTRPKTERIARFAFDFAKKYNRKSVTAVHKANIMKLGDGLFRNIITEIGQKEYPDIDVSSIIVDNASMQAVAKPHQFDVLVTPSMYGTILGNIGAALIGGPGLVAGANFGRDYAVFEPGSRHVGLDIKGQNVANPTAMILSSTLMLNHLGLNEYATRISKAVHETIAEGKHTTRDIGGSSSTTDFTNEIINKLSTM
Chain of ^-5IDH1^G15D/IDH2 enzyme (tetrameric) (P28834 17-360 G26D, one chain of several): as the sequence (P28834 17-360 D179K, one chain of several) above, with G10D, K163D counted along it

`O=C(O)CC(O)(CC(=O)O)C(=O)O` [citrate]: the “effect of citrate preincubation on diamide inhibition” value in [1] (increasing citrate (0 to 100 mM), 4 mM MgCl2, 100 μM AMP before 0.16 mM diamide) is given as “essentially no effect”; in [2] (100 mM citrate, 4 mM MgCl2, 100 μM AMP for 15 min before 0.5 mM diamide), “no inhibition by diamide was observed”.
Turning to `CN(C)C(=O)/N=N/C(=O)N(C)C` [diamide], the IC50 was determined as 6.5 µM in data set [3]; 13 µM in [4]; 500 µM in data set [5]; 7.5 µM in data set [6]; 160 µM in data set [7]. In addition, the inhibition at 160 µM in data set [1] (setting [13]) came out at 43%. Besides, the “increase in sensitivity to diamide relative to the IDH1/IDH2 enzyme” value in data set [7] (^-5IDH1/IDH2 vs IDH1/IDH2, 120 min) is ~ 3 fold and 3 fold. The inhibition at 500 µM in data set [2] (setting [13]) worked out at 63%. The “formation of IDH2 Cys-150 disulfide bond” value in data set [8] is on record as “most of the IDH2 subunit is present as the disulfide bond form”; in data set [9] it was “no formation of this bond”.

B1: IDH2 subunit (natural protein, yeast)
chain: T1 sequence (P28241 16-369)
For B1, in [10], the binding result is “binds”.

B2: IDH1/IDH2: wild-type yeast NAD+-specific isocitrate dehydrogenase, octamer of IDH1 and IDH2 subunits, histidine tag on IDH1 (protein)
chain 1: T2 sequence (P28834 12-360)
chain 2: T1 sequence (P28241 16-369)
modifications: left off: histidine tag, C-terminal, kept
For B2, the “Hill coef. with respect to isocitrate, − AMP” value in data set [11] (absence of AMP) amounted to 3.1. Moreover, the “Vmax (apparent), + AMP” value in data set [11] (isocitrate velocity saturation curve, presence of 100 μM AMP) is 32.3/32.3 (±0.7/0.4) ^b units/mg. Besides, the “Hill coef. with respect to isocitrate, + AMP” value in data set [11] (presence of 100 μM AMP) worked out at 3.5. In data set [12], the “increase in the apparent affinity for isocitrate in the presence of AMP” value was ~ 5 fold.
